# Compound activity deposited in PubChem BioAssay by several laboratories.
# Only some compounds are listed: those with a hit (about 4.2% of all), similar ones and a draw of the others.
# TMEM16A inh: blocks the mouse calcium-activated chloride channel TMEM16A. Q8BHY3. HEK293 TMEM16A/YFP iodide influx fluorescence, ionomycin. normalized B-score (activity score, 25-100; higher = stronger inhibition) at 10 µM. 1.2% of 310,000 active;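 active = ratio plate-corrected score three or more library SD toward inhibition, starting fluorescence score within five deviations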;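 also: score derived from kinetic fluorescence span divided by baseline fluorescence per well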
# Lipid droplet: hepatic lipid droplet formation modulation | inhibition, % at 6.5 µM | 0.4% of 240,000 active | AML12 mouse hepatocytes, oleate lipid droplets, BODIPY imaging;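 active = lipid droplet intensity inhibited by at least 50%, with more than 500 cells counted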
#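 Material: mouse AML12 hepatocyte cell line, fixed after treatment; Timing: compound with oleate, overnight; Technique: high-content imaging of BODIPY-stained droplets and DAPI nuclei; Probe or stimulus: oleate, 100 µM final; Dosing: compound at 6.5 µM only.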
# UPR XBP1 act: activators of adaptive arm of unfolded protein response (XBP1) | CHO-XBP1 luciferase reporter, IRE1-XBP1 UPR activation, luminescence; percent of tunicamycin response, DMSO as zero | activation, % at 20 µM | 0.33% of 330,000 active | AID 463104;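 active = versus positive control, 20 µM dose yields 30% or more activation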;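 also: 100% = tunicamycin at 10 µg/mL and 0% = DMSO only wells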
#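 Assay system: CHO-XBP1 luciferase reporter cells; Schedule: 6 h treatment, 37 °C; Detection: glow luminescence from Steady-Glo reagent; Benchmarks: high control tunicamycin 10 µg/mL final, low control DMSO vehicle only.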
# ANO1 activ: mouse TMEM16A channel activation, primary screen; Q8BHY3; HEK293 TMEM16A/YFP-H148Q/I152L, iodide quench fluorescence; stronger effect = lower value; B-score at 10 µM; 0.3% of 340,000 active;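 active = fluorescence-ratio B-score plate-corrected deviation score at least 3 library SD below zero, with starting fluorescence score within 5 deviations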;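 also: channel opened by trigger with iodide after compound preincubation; score built on the fluorescence ratio of max minus min over baseline; more negative score means more quench and so TMEM16A activation or potentiation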
# CHOP UPR activ: apoptotic UPR (CHOP) activation. CHO-CHOP luciferase reporter, luminescence; percent of tunicamycin response over DMSO baseline. activation, % at 10 µM. 0.34% of 330,000 active. AID 449763;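 active = at 10 µM dose, activation of 40% or more, normalized to positive control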;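 also: 100% = tunicamycin at 10 µg/mL and 0% = DMSO alone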
#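 Evaluation: % reporter activation, DMSO baseline versus tunicamycin full activation; System: CHO-CHOP luciferase reporter cell line; Input: 500 cells/well; Incubation: 6 h compound treatment, 37 °C; Measured by: Steady-Glo luciferase luminescence; Dosing: one dose, 10 µM in 0.5% DMSO; Buffer or medium: F12 medium, 10% FBS; Benchmarks: positive tunicamycin 10 µg/mL, negative DMSO alone.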
# CHOP inhibitor: blocks CHOP induction under ER stress; inhibition, % at 10 µM; CHO-K1 CHOP-promoter luciferase, tunicamycin-induced, 15-18 h; 3.8% of 220,000 active; AID 2732;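 active = compounds that reduced the stress-induced luciferase reporter signal by more than about 70% of percent inhibition, limit read from the data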;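 also: 0% = tunicamycin plus vehicle and 100% = wells without tunicamycin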
# TMEM16A reconf: TMEM16A (mouse) chloride channel inhibition, re-confirmation. shares compounds with TMEM16A inh. HEK293 TMEM16A/YFP-H148Q, iodide quench fluorescence; ionomycin added to raise cell calcium. inhibition, % at 10 µM. 39% of 2,300 active. AID 652189;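 active = mean duplicate percent inhibition, scaled so buffer wells are 0 and the reference blocker 100, over three buffer SD above buffer mean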
# TMEM16A Ca cntr: calcium mobilization counter-screen hit for TMEM16A inhibitor series. 2% of 2,300 active. TMEM16A/YFP HEK293, Fluo4 calcium mobilization. calcium response (% of ionomycin), % at 10 µM. shares compounds with TMEM16A inh;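 active = duplicate-averaged calcium signal over 20% of the ionomycin maximum, relative to buffer baseline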;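 also: each well's signal is peak minus trough fluorescence divided by its pre-addition baseline; 0% = buffer wells and 100% = ionomycin wells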
# YFP-HEK293 quench: parental YFP-HEK293 iodide quench counter-screen activity; YFP ratio F(max-min)/F0 at 10 µM; shares compounds with TMEM16A inh; AID 652233; ionomycin; 2,300 tested, under 10 active;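 active = yellow fluorescent protein signal ratio exceeding the buffer control mean by over 5 SD of those controls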;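 also: ratio is mean of duplicate wells from kinetic YFP trace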
# ClC-1 rat inh: rat ClC-1 inhibition, TMEM16A specificity screen; shares compounds with TMEM16A inh; CHO ClC-1-YFP, iodide influx fluorescence quench; iodide control reads 0, buffer control 100; ratio percent, % at 10 µM; 2,300 tested, under 10 active; AID 652236;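 active = duplicate-mean ratio percent above the mean of iodide-only control wells, which defines zero, plus 5 of their SD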;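 also: higher percent means stronger block of ClC-1 iodide influx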
# * = called active by the depositor; i = inactive; . = not tested or not shown.
SMILES,TMEM16A inh,Lipid droplet,UPR XBP1 act,ANO1 activ,CHOP UPR activ,CHOP inhibitor,TMEM16A reconf,TMEM16A Ca cntr,YFP-HEK293 quench,ClC-1 rat inh
CCOC(=O)C1=C(C)N=c2s/c(=C\c3ccncc3)c(=O)n2C1c1ccc2c(c1)OCO2 (stereo not given),i,-24,-6,i,0,51,.,.,.,.
COc1ccc(C2C(C#N)=C(N)Oc3cccc(O)c32)cc1 (stereo not given),i,-15,-2,i,-1,.,.,.,.,.
Cc1cc(C(=O)CSc2nc3ccccc3c(=O)[nH]2)c(C)n1CC1CCCO1 (stereo not given),i,-4,1,i,2,44,.,.,.,.
Cc1sc2nc(SCc3ccc(C(=O)O)cc3)n(Cc3ccco3)c(=O)c2c1C,25*,-5,2,i,0,4,30%*,i,-1,-24
O=C(NC1CCCCC1)C(c1ccc(F)cc1)N(CCc1ccccc1)C(=O)CN1C(=O)c2ccccc2S1(=O)=O (stereo not given),i,-24,.,i,.,53,.,.,.,.
C=CCc1cccc(/C=N/NC(=O)C[n+]2ccccc2)c1O,i,4,-2,.,2,.,.,.,.,.
COc1ccccc1/C=C/C(=O)c1cc(Br)ccc1OC(=O)c1ccco1,i,.,30,i,26,.,.,.,.,.
CCc1nc(SCC(=O)NCCc2ccccc2)c2oc3ccccc3c2n1,i,.,-3,i,-1,10,.,.,.,.
COc1ccc(OCc2cc(C(=O)NC3CCOC(C)(C)C3)no2)c2ccccc12 (stereo not given),i,-11,0,i,3,.,.,.,.,.
CC1=C(C(=O)OCc2ccccc2)C(c2ccc(-c3ccccc3)cc2)NC(=O)N1CCCC(=O)O (stereo not given),i,.,-1,.,0,.,.,.,.,.
O=C(c1ccc(F)cc1)C1CCN(C(=O)N2CCOCC2)CC1,i,.,-2,i,0,16,i,i,-1.1,-12
O=C(Cc1cccs1)N=Nc1c(O)[nH]c2ccccc12,i,-1,1,i,3,-46,.,.,.,.
O=C(Nc1nc(-c2ccccc2)cs1)c1ccc(=O)[nH]c1,25*,12,0,i,2,13,26%*,i,-0.84,-8
CC(C)Cc1csc(NC(=O)c2ccc(Br)cc2)c1C(=O)O,100*,10,3,i,1,8,i,i,-1.2,-14
CC/C(=N\OC(=O)c1ccc(OC(C)C)cc1)c1ccc(C)cc1,100*,4,1,i,0,28,i,i,-1.3,-23
Cc1ccc(-n2c(C)cc(C(=O)CSc3nncs3)c2C)cc1,100*,.,-6,i,0,28,50%*,i,-0.9,-18
Cc1oc2cc([N+](=O)[O-])c(O)c([N+](=O)[O-])c2c1C(=O)c1ccc(Cl)cc1,25*,7,-1,i,0,25,32%*,i,-0.88,-16
CN(C)S(=O)(=O)c1cccc(NC(=O)c2cc(=O)[nH]c3ccccc23)c1,i,.,-3,i,-1,14,.,.,.,.
CCOC(=O)c1c(NC(=O)CSc2nnc(Cc3ccccc3)o2)sc(C(C)=O)c1C,25*,-8,0,i,5,13,16%*,i,-1.3,-21
CC(C)CC(=O)N1CC=CC[C@@H](c2ccc(Cl)cc2)N(Cc2ccc(Cl)cc2)C(=O)[C@@H]1Cc1ccccc1,.,.,.,i,.,.,.,.,.,.
CC(C)c1nnc(NC(=O)CCS(=O)(=O)Cc2ccccc2)s1,i,-12,-3,i,0,.,.,.,.,.
Cc1nnsc1S(=O)c1ccc(Cl)c(Cl)c1 (stereo not given),i,.,-8,i,15,.,.,.,.,.
COc1ccc(CCNC(=O)CCN2C(=O)C(C)Oc3ccc(C)cc32)cc1OC (stereo not given),100*,.,0,i,-2,12,i,i,-1.2,-10
CCOc1cc(/C=N/O)ccc1OCC(=O)Nc1cccc(C)c1,i,-20,2,i,2,29,.,.,.,.
COc1ccc(-c2noc(CCC(=O)N3CCN(c4cc(C)ccc4C)CC3)n2)cc1,100*,-15,-3,i,-3,-16,i,i,-0.94,-4
